Laboratory results taken from ChEMBL document CHEMBL1777703, “Synthesis and Biological Evaluation of Muraymycin Analogues Active against Anti-Drug-Resistant Bacteria” (ACS Med Chem Lett, 2010).
pIC50: −log10 of the molar value. In brackets after ≈: the same amount, converted by molar mass.

Tests used:
Enterococcus faecium [1] = assay: Antibacterial activity against vancomycin-resistant Enterococcus faecium SR7917 after 20 hrs by broth microdilution method; assay type: functional; conditions: SR7917, 20 h
How it was run: (§1)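 MIC by broth microdilution following NCCLS guidance in cation-adjusted Mueller-Hinton broth. Compounds tested as serial 2-fold dilutions, tested up to 64 μg/mL. Each well inoculated with 5 × 10^4 CFU of the strain in 0.1 mL. Incubation at 35 °C for 20 h, after which the MIC was scored.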

Staphylococcus aureus [2] = assay: Antibacterial activity against methicillin-susceptible Staphylococcus aureus ATCC 29213 after 20 hrs by broth microdilution method; assay type: functional; conditions: ATCC 29213, 20 h; how it was run: as §1
Staphylococcus aureus [3] = assay: Antibacterial activity against methicillin-resistant Staphylococcus aureus SR3637 after 20 hrs by broth microdilution method; assay type: functional; conditions: SR3637, 20 h; how it was run: as §1
Enterococcus faecalis [4] = assay: Antibacterial activity against vancomycin-resistant Enterococcus faecalis SR7914 after 20 hrs by broth microdilution method; assay type: functional; conditions: SR7914, 20 h; how it was run: as §1
Enterococcus faecium [5] = assay: Antibacterial activity against Enterococcus faecium ATCC 19434 after 20 hrs by broth microdilution method; assay type: functional; conditions: ATCC 19434, 20 h; how it was run: as §1
[6] = target: T1, Phospho-N-acetylmuramoyl-pentapeptide-transferase (Bacillus subtilis (strain 168), UniProt Q03521); assay: Inhibition of purified Bacillus subtilis MraY assessed as incorporation of MurNAc-[14C]pentapeptide into lipid 1 after 30 mins
T1 sequence (Q03521 whole entry): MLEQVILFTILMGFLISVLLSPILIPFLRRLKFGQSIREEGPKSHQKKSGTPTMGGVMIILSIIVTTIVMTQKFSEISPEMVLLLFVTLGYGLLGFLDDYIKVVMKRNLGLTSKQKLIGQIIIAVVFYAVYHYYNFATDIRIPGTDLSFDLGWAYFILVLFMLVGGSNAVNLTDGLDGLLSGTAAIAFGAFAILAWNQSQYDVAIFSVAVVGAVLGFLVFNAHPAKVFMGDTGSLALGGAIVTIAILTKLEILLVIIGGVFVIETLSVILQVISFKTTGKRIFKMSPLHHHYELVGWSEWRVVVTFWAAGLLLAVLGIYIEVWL
How it was run: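 Purified B. subtilis MraY. Final mix: 100 mM Tris-HCl pH 7.5, 40 mM MgCl2, 1.1 mM C55-P, 250 mM NaCl, 0.25 mM UDP-MurNAc-[14C]pentapeptide (337 Bq), 8.4 mM N-lauroyl sarcosine. Incubated 30 min at 37 °C. Substrate and lipid I separated by silica TLC and quantified by radioactivity scanning. IC50 calculated relative to an inhibitor-free control.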

Enterococcus faecalis [7] = assay: Antibacterial activity against Enterococcus faecalis ATCC 29212 after 20 hrs by broth microdilution method; assay type: functional; conditions: ATCC 29212, 20 h
How it was run: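 MIC by NCCLS broth microdilution in cation-adjusted Mueller-Hinton broth with serial 2-fold compound dilutions. Inoculum 5 × 10^4 CFU per strain in 0.1 mL. Incubated 35 °C for 20 h before scoring.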

HepG2 = assay: Cytotoxicity against human HepG2 cells after 48 hrs by WST-8 assay; assay type: cell-based; conditions: hepg2, 48 h

SMILES | MIC (Enterococcus faecium [1]) | MIC (Staphylococcus aureus [2]) | MIC (Staphylococcus aureus [3]) | MIC (Enterococcus faecalis [4]) | MIC (Enterococcus faecium [5]) | pIC50 [6] | MIC (Enterococcus faecalis [7]) | Activity (HepG2)
CCCCCCCCCCCCN[C@H](C(=O)O)[C@H](O[C@@H]1O[C@H](CN)[C@@H](O)[C@H]1O)[C@H]1O[C@@H](n2ccc(=O)[nH]c2=O)[C@H](O)[C@@H]1O | 64 µg/mL (≈ 104 µM) | > 64 µg/mL | > 64 µg/mL | 64 µg/mL (≈ 104 µM) | 64 µg/mL (≈ 104 µM) | 5.30 | 32 µg/mL (≈ 51.9 µM) | –
CC(C)[C@H](NC(=O)N[C@H](C(=O)N[C@@H](CCCCCCCc1ccc(-c2ccccc2)cc1)C(=O)NCCCN[C@H](C(=O)O)[C@H](O[C@@H]1O[C@H](CN)[C@@H](O)[C@H]1O)C1O[C@@H](n2ccc(=O)[nH]c2=O)[C@H](O)[C@@H]1O)[C@@H]1CCNC(=N)N1)C(=O)O (single isomer, unassigned) | 8 µg/mL (≈ 7.21 µM) | 4 µg/mL (≈ 3.6 µM) | 4 µg/mL (≈ 3.6 µM) | 16 µg/mL (≈ 14.4 µM) | 4 µg/mL (≈ 3.6 µM) | – | 4 µg/mL (≈ 3.6 µM) | Non-toxic
CCCCOc1ccc(-c2ccc(CC[C@@H](NC(=O)[C@@H](NC(=O)N[C@H](C(=O)O)C(C)C)[C@@H]3CCNC(=N)N3)C(=O)NCCCN[C@H](C(=O)O)[C@H](O[C@@H]3O[C@H](CN)[C@@H](O)[C@H]3O)C3O[C@@H](n4ccc(=O)[nH]c4=O)[C@H](O)[C@@H]3O)cc2)cc1 (single isomer, unassigned) | 8 µg/mL (≈ 7.19 µM) | 64 µg/mL (≈ 57.5 µM) | 64 µg/mL (≈ 57.5 µM) | 64 µg/mL (≈ 57.5 µM) | 4 µg/mL (≈ 3.6 µM) | – | 32 µg/mL (≈ 28.8 µM) | Non-toxic
CCCCCCOc1ccc(-c2ccc([C@H](NC(=O)[C@@H](NC(=O)N[C@H](C(=O)O)C(C)C)[C@@H]3CCNC(=N)N3)C(=O)NCCCN[C@H](C(=O)O)[C@H](O[C@@H]3O[C@H](CN)[C@@H](O)[C@H]3O)C3O[C@@H](n4ccc(=O)[nH]c4=O)[C@H](O)[C@@H]3O)cc2)cc1 (single isomer, unassigned) | 4 µg/mL (≈ 3.6 µM) | 4 µg/mL (≈ 3.6 µM) | 8 µg/mL (≈ 7.19 µM) | 8 µg/mL (≈ 7.19 µM) | 4 µg/mL (≈ 3.6 µM) | – | 8 µg/mL (≈ 7.19 µM) | Non-toxic
CCCCCCOc1ccc(-c2ccc([C@@H](NC(=O)[C@@H](NC(=O)N[C@H](C(=O)O)C(C)C)[C@@H]3CCNC(=N)N3)C(=O)NCCCN[C@H](C(=O)O)[C@H](O[C@@H]3O[C@H](CN)[C@@H](O)[C@H]3O)C3O[C@@H](n4ccc(=O)[nH]c4=O)[C@H](O)[C@@H]3O)cc2)cc1 (single isomer, unassigned) | 8 µg/mL (≈ 7.19 µM) | 16 µg/mL (≈ 14.4 µM) | 16 µg/mL (≈ 14.4 µM) | 16 µg/mL (≈ 14.4 µM) | 4 µg/mL (≈ 3.6 µM) | – | 16 µg/mL (≈ 14.4 µM) | Non-toxic
CC(C)C[C@@H](NC(=O)[C@@H](NC(=O)N[C@H](C(=O)O)C(C)C)[C@@H]1CCN=C(N)N1)C(=O)NCCCN[C@H](C(=O)O)[C@H](O[C@@H]1O[C@H](CN)[C@@H](O)[C@H]1O)C1O[C@@H](n2ccc(=O)[nH]c2=O)[C@H](O)[C@@H]1O (single isomer, unassigned) | > 64 µg/mL | > 64 µg/mL | > 64 µg/mL | > 64 µg/mL | > 64 µg/mL | 7.05 | > 64 µg/mL | –
CCCCCCCCCCCCCCC[C@H](NC(=O)[C@@H](NC(=O)N[C@H](C(=O)O)C(C)C)[C@@H]1CCN=C(N)N1)C(=O)NCCCN[C@H](C(=O)O)[C@H](O[C@@H]1O[C@H](CN)[C@@H](O)[C@H]1O)C1O[C@@H](n2ccc(=O)[nH]c2=O)[C@H](O)[C@@H]1O (single isomer, unassigned) | 2 µg/mL (≈ 1.87 µM) | 2 µg/mL (≈ 1.87 µM) | 4 µg/mL (≈ 3.74 µM) | 4 µg/mL (≈ 3.74 µM) | 4 µg/mL (≈ 3.74 µM) | 6.48 | 4 µg/mL (≈ 3.74 µM) | Non-toxic
CCCCCCCCCCCCCCC[C@@H](NC(=O)[C@@H](NC(=O)N[C@H](C(=O)O)C(C)C)[C@@H]1CCN=C(N)N1)C(=O)NCCCN[C@H](C(=O)O)[C@H](O[C@@H]1O[C@H](CN)[C@@H](O)[C@H]1O)C1O[C@@H](n2ccc(=O)[nH]c2=O)[C@H](O)[C@@H]1O (single isomer, unassigned) | 0.25 µg/mL (≈ 0.234 µM) | 2 µg/mL (≈ 1.87 µM) | 4 µg/mL (≈ 3.74 µM) | 4 µg/mL (≈ 3.74 µM) | 0.5 µg/mL (≈ 0.467 µM) | 6.13 | 2 µg/mL (≈ 1.87 µM) | Non-toxic
CC(C)[C@H](NC(=O)N[C@H](C(=O)N[C@H](CCCCCCCc1ccc(-c2ccccc2)cc1)C(=O)NCCCN[C@H](C(=O)O)[C@H](O[C@@H]1O[C@H](CN)[C@@H](O)[C@H]1O)C1O[C@@H](n2ccc(=O)[nH]c2=O)[C@H](O)[C@@H]1O)[C@@H]1CCNC(=N)N1)C(=O)O (single isomer, unassigned) | 4 µg/mL (≈ 3.6 µM) | 8 µg/mL (≈ 7.21 µM) | 16 µg/mL (≈ 14.4 µM) | 16 µg/mL (≈ 14.4 µM) | 4 µg/mL (≈ 3.6 µM) | – | 8 µg/mL (≈ 7.21 µM) | Non-toxic
CCCCOc1ccc(-c2ccc(CC[C@H](NC(=O)[C@@H](NC(=O)N[C@H](C(=O)O)C(C)C)[C@@H]3CCNC(=N)N3)C(=O)NCCCN[C@H](C(=O)O)[C@H](O[C@@H]3O[C@H](CN)[C@@H](O)[C@H]3O)C3O[C@@H](n4ccc(=O)[nH]c4=O)[C@H](O)[C@@H]3O)cc2)cc1 (single isomer, unassigned) | 32 µg/mL (≈ 28.8 µM) | 16 µg/mL (≈ 14.4 µM) | 32 µg/mL (≈ 28.8 µM) | 64 µg/mL (≈ 57.5 µM) | 16 µg/mL (≈ 14.4 µM) | – | 16 µg/mL (≈ 14.4 µM) | Non-toxic
CC(C)C[C@H](NC(=O)[C@@H](NC(=O)N[C@H](C(=O)O)C(C)C)[C@@H]1CCNC(=N)N1)C(=O)NCCCN[C@H](C(=O)O)[C@H](O[C@@H]1O[C@H](CN)[C@@H](O)[C@H]1O)[C@H]1O[C@@H](n2ccc(=O)[nH]c2=O)[C@H](O)[C@@H]1O [MURAMYCIN D2] | > 64 µg/mL | > 64 µg/mL | > 64 µg/mL | > 64 µg/mL | > 64 µg/mL | 8.00 | > 64 µg/mL | –
CN[C@H](CC(C)C)C(=O)N[C@H]1C(=O)N[C@@H](CC(N)=O)C(=O)N[C@H]2C(=O)N[C@H]3C(=O)N[C@H](C(=O)N[C@H](C(=O)O)c4cc(O)cc(O)c4-c4cc3ccc4O)[C@H](O)c3ccc(c(Cl)c3)Oc3cc2cc(c3O[C@@H]2O[C@H](CO)[C@@H](O)[C@H](O)[C@H]2O[C@H]2C[C@](C)(N)[C@H](O)[C@H](C)O2)Oc2ccc(cc2Cl)[C@H]1O [VANCOMYCIN] | > 64 µg/mL | – | – | > 64 µg/mL | – | – | 1 µg/mL (≈ 0.69 µM) | –
